Converted amounts (≈) assume the structure as drawn.
How the values were obtained:
[1] = Cytotoxicity against human HeLa cells assessed as alteration in cell morphology; format: cell-based
Procedure, shortened: (§1)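 Uninfected cell cultures tested in parallel with the CPE-reduction antiviral assay; cells grown to confluency, then serial compound dilutions added and incubated at 37 °C (3 days in the parallel antiviral set-up). Read-out is microscopic examination of morphology; value is the minimum cytotoxic concentration, the lowest causing a microscopically detectable alteration of normal cell morphology.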

[2] = system: Respiratory syncytial virus; test: Antiviral activity against RSV infected in human HeLa cells assessed as reduction in virus-induced cytopathogenicity after 3 days; format: functional, organism-based; details: 72 h
Human alphaherpesvirus 2 = test: Antiviral activity against HSV2 G infected in human HEL cells assessed as reduction in virus-induced cytopathogenicity after 3 days; format: functional, organism-based; details: Human alphaherpesvirus 2, strain G, 72 h
[3] = system: Vesicular stomatitis virus; test: Antiviral activity against VSV infected in human HeLa cells assessed as reduction in virus-induced cytopathogenicity after 3 days; format: functional, organism-based; details: 72 h
Coxsackievirus B4 [4] = test: Antiviral activity against Coxsackievirus B4 infected in human HeLa cells assessed as reduction in virus-induced cytopathogenicity after 3 days; format: functional, organism-based; details: Enterovirus B, 72 h
Punta Toro virus = test: Antiviral activity against Punta Toro virus infected in african green monkey Vero cells assessed as reduction in virus-induced cytopathogenicity after 3 days; format: functional, organism-based; details: 72 h
[5] = Cytotoxicity against human HEL cells assessed as alteration in cell morphology; format: cell-based; procedure, shortened: as §1
Human alphaherpesvirus 1 [6] = test: Antiviral activity against HSV1 KOS infected in human HEL cells assessed as reduction in virus-induced cytopathogenicity after 3 days; format: functional, organism-based; details: Human alphaherpesvirus 1, KOS, 72 h
[7] = system: Vesicular stomatitis virus; test: Antiviral activity against VSV infected in human HEL cells assessed as reduction in virus-induced cytopathogenicity after 3 days; format: functional, organism-based; details: 72 h
Staphylococcus aureus = test: Antimicrobial activity against Staphylococcus aureus after 24 hrs by tube dilution method; format: functional
Procedure, shortened: (§2)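 Tube dilution in DMSO (stock 100 mg/ml) with serial dilutions; incubation 37 °C for 48 h for C. albicans (other organisms' times truncated in text). MIC read as lowest concentration inhibiting visible growth. Norfloxacin (bacteria) and fluconazole (fungi) as reference drugs.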

[8] = system: Mammalian orthoreovirus 1; test: Antiviral activity against Reovirus 1 infected in african green monkey Vero cells assessed as reduction in virus-induced cytopathogenicity after 3 days; format: functional, organism-based; details: Mammalian orthoreovirus 1, Vero, 72 h
Sindbis virus = test: Antiviral activity against Sindbis virus infected in african green monkey Vero cells assessed as reduction in virus-induced cytopathogenicity after 3 days; format: functional, organism-based; details: 72 h
Candida albicans = test: Antimicrobial activity against Candida albicans after 48 hrs by tube dilution method; format: functional; procedure, shortened: as §2
[9] = Cytotoxicity against african green monkey Vero cells assessed as alteration in cell morphology; format: cell-based; details: chlorocebus sabaeus; procedure, shortened: as §1
Human alphaherpesvirus 1 [10] = test: Antiviral activity against thymidine kinase-deficient acyclovir-resistant HSV1 KOS infected in human HEL cells assessed as reduction in virus-induced cytopathogenicity after 3 days; format: functional, organism-based; details: Human alphaherpesvirus 1, KOS, 72 h
Escherichia coli = test: Antimicrobial activity against Escherichia coli after 24 hrs by tube dilution method; format: functional; procedure, shortened: as §2
Aspergillus niger = test: Antimicrobial activity against Aspergillus niger after 7 days by tube dilution method; format: functional; details: 168 h; procedure, shortened: as §2
Bacillus subtilis = test: Antimicrobial activity against Bacillus subtilis after 24 hrs by tube dilution method; format: functional; procedure, shortened: as §2
Coxsackievirus B4 [11] = test: Antiviral activity against Coxsackievirus B4 infected in african green monkey Vero cells assessed as reduction in virus-induced cytopathogenicity after 3 days; format: functional, organism-based; details: Enterovirus B, 72 h
Human respirovirus 3 = test: Antiviral activity against Parainfluenza-3 virus infected in african green monkey Vero cells assessed as reduction in virus-induced cytopathogenicity after 3 days; format: functional, organism-based; details: Human respirovirus 3, Vero, 72 h

| Compound | MCC [1] [µg/mL] | EC50 [2] [µg/mL] | EC50 (Human alphaherpesvirus 2) [µg/mL] | EC50 [3] [µg/mL] | EC50 (Coxsackievirus B4 [4]) [µg/mL] | EC50 (Punta Toro virus) [µg/mL] | MCC [5] [µg/mL] | EC50 (Human alphaherpesvirus 1 [6]) [µg/mL] | EC50 [7] [µg/mL] | MBC (Staphylococcus aureus) [µM] | MIC (Staphylococcus aureus) [µM] | EC50 [8] [µg/mL] | EC50 (Sindbis virus) [µg/mL] | MFC (Candida albicans) [µM] | MIC (Candida albicans) [µM] | MCC [9] [µg/mL] | EC50 (Human alphaherpesvirus 1 [10]) [µg/mL] | MBC (Escherichia coli) [µM] | MIC (Escherichia coli) [µM] | MFC (Aspergillus niger) [µM] | further results |
| --- | --- | --- | --- | --- | --- | --- | --- | --- | --- | --- | --- | --- | --- | --- | --- | --- | --- | --- | --- | --- | --- |
| O=C(c1ccccc1Br)n1ccnc1-c1ccccc1[N+](=O)[O-] | > 100 | > 100 | > 100 | > 100 | > 100 | > 100 | > 100 | > 100 | > 100 | 268 (≈ 99.7 µg/mL) | 2 (≈ 0.744 µg/mL) | > 100 | > 100 | 268 (≈ 99.7 µg/mL) | 33 (≈ 12.3 µg/mL) | > 100 | > 100 | 268 (≈ 99.7 µg/mL) | 33 (≈ 12.3 µg/mL) | 67 (≈ 24.9 µg/mL) | MIC (Aspergillus niger): 4 µM (≈ 1.49 µg/mL); MBC (Bacillus subtilis): 268 µM (≈ 99.7 µg/mL); MIC (Bacillus subtilis): 2 µM (≈ 0.744 µg/mL); EC50 (Coxsackievirus B4 [11]): > 100 µg/mL; EC50 (Human respirovirus 3): > 100 µg/mL |
| O=C(c1ccccc1Br)n1ccnc1-c1ccc([N+](=O)[O-])cc1 | > 100 | > 100 | > 100 | > 100 | > 100 | > 100 | > 100 | > 100 | > 100 | 16 (≈ 5.95 µg/mL) | 2 (≈ 0.744 µg/mL) | > 100 | > 100 | 134 (≈ 49.9 µg/mL) | 16 (≈ 5.95 µg/mL) | > 100 | > 100 | 33 (≈ 12.3 µg/mL) | 4 (≈ 1.49 µg/mL) | 67 (≈ 24.9 µg/mL) | MIC (Aspergillus niger): 4 µM (≈ 1.49 µg/mL); MBC (Bacillus subtilis): 33 µM (≈ 12.3 µg/mL); MIC (Bacillus subtilis): 4 µM (≈ 1.49 µg/mL); EC50 (Coxsackievirus B4 [11]): > 100 µg/mL; EC50 (Human respirovirus 3): > 100 µg/mL |
| O=C(c1ccc([N+](=O)[O-])cc1)n1ccnc1-c1ccc([N+](=O)[O-])cc1 | 100 | > 20 | 50 (≈ 148 µM) | > 20 | > 20 | > 100 | > 100 | 59 (≈ 174 µM) | > 100 | 295 (≈ 99.8 µg/mL) | 73 (≈ 24.7 µg/mL) | > 100 | > 100 | 147 (≈ 49.7 µg/mL) | 18 (≈ 6.09 µg/mL) | > 100 | 45 (≈ 133 µM) | 295 (≈ 99.8 µg/mL) | 73 (≈ 24.7 µg/mL) | 147 (≈ 49.7 µg/mL) | MIC (Aspergillus niger): 18 µM (≈ 6.09 µg/mL); MBC (Bacillus subtilis): 295 µM (≈ 99.8 µg/mL); MIC (Bacillus subtilis): 36 µM (≈ 12.2 µg/mL); EC50 (Coxsackievirus B4 [11]): > 100 µg/mL; EC50 (Human respirovirus 3): > 100 µg/mL |
| COc1ccc(-c2nccn2C(=O)c2ccc([N+](=O)[O-])cc2)cc1 | > 100 | > 100 | > 100 | > 100 | > 100 | > 100 | > 100 | > 100 | > 100 | 18 (≈ 5.82 µg/mL) | 2 (≈ 0.647 µg/mL) | > 100 | > 100 | 147 (≈ 47.5 µg/mL) | 18 (≈ 5.82 µg/mL) | > 100 | > 100 | 147 (≈ 47.5 µg/mL) | 18 (≈ 5.82 µg/mL) | 147 (≈ 47.5 µg/mL) | MIC (Aspergillus niger): 9 µM (≈ 2.91 µg/mL); MBC (Bacillus subtilis): 18 µM (≈ 5.82 µg/mL); MIC (Bacillus subtilis): 2 µM (≈ 0.647 µg/mL); EC50 (Coxsackievirus B4 [11]): > 100 µg/mL; EC50 (Human respirovirus 3): > 100 µg/mL |

From ChEMBL document CHEMBL1158343, “Synthesis, antimicrobial and antiviral evaluation of substituted imidazole derivatives” (Eur J Med Chem, 2009)
